Molecules are shown by their SMILES.

A word on the inhibition: it is the relative decrease from the control value, in per cent.

The target in the experiment is Autotaxin (Homo sapiens, UniProt Q13822). The experiment is described as follows: Inhibition of C-terminal FLAG tagged human recombinant ATX expressed in insect sf9 cells at 10 uM using FS-3 as substrate measured every 2 mins for 60 mins by FRET assay. In outline:
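10 μM compound with 10 nM human FLAG-fusion ATX in pH 8.0 Tris buffer (30 μM BSA, 1 mM CaCl2, 1 mM MgCl2, 5 mM KCl, 140 mM NaCl) and 1 μM FS-3. Fluorescence at ex 485/em 520 nm read every 2 min for 60 min at 37 °C. Normalized to no-ATX (0%) and ATX without compound (100%). Triplicate.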

Take `O=C(O)c1ccc(N2CCN(C(=O)COc3cccc(F)c3)CC2)cc1`: the inhibition worked out at 32.3%.

For `CC(C)(C)c1ccc(NC(=O)COC(=O)c2ccc([N+](=O)[O-])s2)cc1`, the inhibition was found to be 10.7%.

Regarding `Cc1nc(N2CCN(c3ccccc3F)CC2)c2c(C)c(C)sc2n1`, the inhibition was -2.48%.

Turning to `CCc1ccc(OCC(=O)Nc2ccc(-c3nc4ccccc4o3)cc2)cc1`, the inhibition was found to be 34.7%.

Take `Cc1cc(NC(=O)CSc2nc3sc4c(c3c(=O)[nH]2)CCC(C)C4)no1` (configuration not stated): the inhibition turned out to be 11%.

Turning to `O=C(COc1ccccc1F)N1CCN(c2ccc([N+](=O)[O-])cc2)CC1`, the inhibition amounted to 35.2%.

For the molecule `COc1ccc(N2C(=O)/C(=C/c3ccc(O)c([N+](=O)[O-])c3)SC2=S)cc1`, the inhibition was determined as 4.83%.

Regarding `CCc1ccc2c(c1)c1nnc(SCC(=O)Nc3nnc(C(C)C)s3)nc1n2C`, the inhibition amounted to 21.7%.

On to `Cn1ncc(Cl)c1C(=O)NC1CCC(C(C)(C)C)CC1` (configuration not stated), for which the inhibition turned out to be 15%.

Turning to `Cc1ccc2cc3c(nc2c1)sc1c(SCC(=O)NCc2ccco2)ncnc13`, the inhibition was 13.4%.

Regarding `CSc1cccc2c(C)cc(N3CCN(c4ccc(F)cc4)CC3)nc12`, the inhibition is 9.17%.

`C=C(C)c1cccc(C(C)(C)NC(=O)N2CCN(C(=O)OCC)CC2)c1`: the inhibition came to 10.5%.

Turning to `COc1ccc2oc(C(=O)NCCNC(=O)C3C(C=C(C)C)C3(C)C)cc2c1` (configuration not stated), the inhibition stood at 25.5%.

With `Cn1ncc2c(Cl)nc(-c3cc4cc([N+](=O)[O-])ccc4o3)nc21`, the inhibition was -0.99%.

Turning to `C=C(Br)C(=O)N1CCN(C(=O)CCSc2ccc3ccccc3c2)CC1`, the inhibition is 46.4%.

In the case of `Cc1cc(C)c(C)c(S(=O)(=O)N2CCN(c3ncnc4sc(C)c(C)c34)CC2)c1C`, the inhibition was 19.8%.

For `CCc1cc2c(cc(C(=O)NCCc3ccc(OC)c(OC)c3)n2C)s1`, the inhibition is 35.1%.

In the case of `CON1CC/C(=C\c2cc(C(C)(C)C)c3c(c2)C(C)(C)CO3)C1=O`, the inhibition stood at 30.3%.

In the case of `O=C(Nc1ccccc1)N1CC(O)C(N2CCN(Cc3ccccc3)CC2)C1` (configuration not stated), the inhibition worked out at 2.55%.

On to `CCCCOCCCNc1cc(-c2cccc(C)c2)ncn1`, for which the inhibition was found to be 9.16%.

With `O=C(O)c1ccc(N2CCN(C(=O)COc3ccccc3F)CC2)cc1`, the inhibition was determined as 6.1%.

As for `Clc1ccc(Cl)c2c1CC(N1CCN(c3ncccn3)CC1)S2` (configuration not stated), the inhibition is 9.03%.

`CC1=NC(c2cccc(C)c2)C(O)=C1/C=C1/C(=O)N(c2ccc(C)cc2C)N=C1C` (configuration not stated): the inhibition worked out at 10.5%.

For `Cc1cc(C(=O)CSc2ccc(Cl)cc2)cc(C)c1OC(=O)N(C)C`, the inhibition came to 6.06%.

As for `CC(C)(C)CN(Cc1cccc(CN)c1)C(=O)c1ccc(-c2ccc(F)cc2)nc1`, the inhibition fell in the range of 19.8 to 42.8%.

For the molecule `O=c1/c(=C/C=C/c2ccc([N+](=O)[O-])o2)sc2nc3ccccc3n12`, the inhibition was 5.82%.

With `O=S(=O)(c1cc(-c2ccon2)cs1)N1CCN(Cc2ccc3c(c2)OCO3)CC1`, the inhibition was 13.4%.

`CC(C)(C)CN(Cc1cccc(CN)c1)C(=O)c1ccc(-c2ccccc2)nc1`: the inhibition was 32.5%.

As for `COc1cc(C(=O)Nc2ccc(C(C)=O)cc2)c(Br)c(OC)c1OC`, the inhibition came out at 16.9%.

For the molecule `COC(CNCc1cc(Cl)c(CNCC(OC)OC)cc1Cl)OC`, the inhibition worked out at 18.6%.

As for `Cc1cc(NC(=O)CSc2nc3sc4c(c3c(=O)[nH]2)CCC(C(C)(C)C)C4)no1` (configuration not stated), the inhibition was found to be 15.4%.

Take `COc1ccc(C(=O)Oc2c(Br)cc(Br)c3cccnc23)cc1`: the inhibition came out at 0.32%.

`Cc1cc(OCC(=O)Nc2ccc(-c3nc4ncccc4o3)cc2)ccc1Cl`: the inhibition amounted to 4.63%.

With `COC(=O)c1sc(NC(=O)c2cc(C)ccc2Cl)c(C#N)c1C`, the inhibition was -2.35%.

In the case of `Cn1cc(Cl)c(C2NN=C(SCC(=O)Nc3ccc(C(C)(C)C)cc3)S2)n1` (configuration not stated), the inhibition stood at 43.4%.

Regarding `CCc1nc(C)cc(NCC(=O)C2(O)CC3(C)CCC4C5C=CC(=O)C=C5CCC45C3C25)c1O` (configuration not stated), the inhibition was found to be 17.5%.

`O=C1N=C(Nc2ccccc2)SC1Cc1ccc(-c2cccc(Br)c2)o1` (configuration not stated): the inhibition is -0.74%.

Take `O=C(c1ccco1)N1CCN(C(=O)C2CCCN2C(=O)CC2C=CCC2)CC1` (configuration not stated): the inhibition worked out at 5.7%.

Consider `Cc1ccc2cc(C#N)c(N3CCCN(C(=O)c4ccc(F)cc4F)CC3)nc2c1`, for which the inhibition came to 46.4%.

With `Cc1cc(C(F)(F)F)nc2sc3c(c12)NC(c1c(Br)cnn1C)NC3=O` (configuration not stated), the inhibition was -1.36%.

For `CC[n+]1c(Cc2nn3c(C)cc(C)nc3[n+]2CC)nn2c(C)cc(C)nc21`, the inhibition came out at 2.48%.

As to `CCOc1ccc(N2C(=O)/C(=C3\C(=O)Nc4ccc(Br)cc43)SC2=S)cc1`, the inhibition is -3.35%.

Turning to `COc1ccc(/C(N)=N/OC(=O)COc2ccc(C(C)(C)C)cc2Br)cc1OC`, the inhibition turned out to be 6.68%.

As to `CCCCOc1ccc(S(=O)(=O)N2CC(NCc3ccco3)CC2C(=O)CNO)cc1` (configuration not stated), the inhibition was determined as 38%.

On to `COc1ccc(/C=N/c2cc(C)ccc2C)cc1OC`, for which the inhibition is -2.55%.

Turning to `CCCCCCCCCCCC[N+](C)(C)CC(O)C(O)C(O)C(O)CO` (configuration not stated), the inhibition was 36.7%.

Consider `CN(C)CCCCN(CCCN(C)C)Cc1cccc2ccccc12`, for which the inhibition was 36.2%.

For the molecule `O=C(COc1ccccc1F)N1CCN(c2cccc([N+](=O)[O-])c2)CC1`, the inhibition is 15.2%.

For the molecule `CCOC(=O)c1c(C)[nH]c(C(=O)OCC(=O)NCc2ccco2)c1C`, the inhibition stood at 15.6%.

On to `O=C(CCCc1ccc([N+](=O)[O-])cc1)N1CCN(c2ccccc2F)CC1`, for which the inhibition came to 25.6%.

In the case of `CC(C)c1ccc(NC(=O)c2cc([N+](=O)[O-])ccc2Cl)cc1`, the inhibition was 12.1%.

Take `Cc1nn(-c2ccccc2)c(O)c1/N=C1\C(=O)N(C)c2ccc(Br)cc21`: the inhibition turned out to be 1.44%.

With `Cc1ccc(SCC(=O)Nc2ccc(C(=O)NC(C)(C)C)cc2)cc1`, the inhibition turned out to be 8.67%.

As for `CC(C)CC1C(=O)NC(C)CN1C(=O)c1ccc(-c2ccccc2)cc1` (configuration not stated), the inhibition came to 32.8%.

`COc1ccccc1N1CCN(/N=C(\C)c2ccc3ccccc3c2)CC1`: the inhibition was -0.74%.

Turning to `Cc1oc(C(C)(C)C)cc1C(=O)NCCNC(=O)c1cc(C(C)(C)C)oc1C`, the inhibition came out at 7.68%.

With `Cc1c(Cl)c(-c2nnc(NCC(C)C)s2)nn1C`, the inhibition worked out at 7.92%.

In the case of `Cc1ccccc1Nc1nc(C2(C)CC3(CC(COCC(C)C)OC3=O)C(=O)O2)cs1` (configuration not stated), the inhibition was 40.8%.

Regarding `CCOc1ccc(N2C(=O)/C(=C\c3sccc3C)C(C(=O)OC)=C2C)cc1`, the inhibition was 4.09%.

As for `N#C/C(=C\c1ccc(-c2cc([N+](=O)[O-])ccc2Cl)o1)C(=O)Nc1ccccc1C(=O)O`, the inhibition was found to be 3.59%.

In the case of `CCN1CCN(c2cc(C)c3ccc(Cl)cc3n2)CC1`, the inhibition was determined as 14.2%.

Consider `O=C(COc1ccccc1Cl)N1CCN(c2ccc([N+](=O)[O-])cc2)CC1`, for which the inhibition came out at 46.1%.

With `O=S(=O)(c1ccc(OC(F)(F)F)cc1)N1CCC(N2CCN(c3ccccc3F)CC2)CC1`, the inhibition is 8.43%.

On to `Cn1ncc2c1ncn1nc(-c3ccc(Cn4cc(Cl)cn4)o3)nc21`, for which the inhibition is -1.86%.

Take `COc1ccc(C2OCC3OC(OC)C(O)C(O)C3O2)cc1OCc1ccccc1` (configuration not stated): the inhibition is -4.83%.

As for `CCCCC(CC)C(=O)Nc1nnc(C2CCCCC2)s1` (configuration not stated), the inhibition amounted to 7.68%.

With `CCC(C)c1ccc(OCC(=O)Nc2cc(OC)c(OC)cc2C(=O)O)cc1` (configuration not stated), the inhibition was -8.29%.
